Experimental findings from ChEMBL document CHEMBL4402582, “Garcinoic Acid Is a Natural and Selective Agonist of Pregnane X Receptor” (J Med Chem, 2020) are described below.

Data set [1] addresses T1, Nuclear receptor subfamily 1 group I member 2 (Homo sapiens, UniProt O75469).
T1 sequence (O75469 whole entry): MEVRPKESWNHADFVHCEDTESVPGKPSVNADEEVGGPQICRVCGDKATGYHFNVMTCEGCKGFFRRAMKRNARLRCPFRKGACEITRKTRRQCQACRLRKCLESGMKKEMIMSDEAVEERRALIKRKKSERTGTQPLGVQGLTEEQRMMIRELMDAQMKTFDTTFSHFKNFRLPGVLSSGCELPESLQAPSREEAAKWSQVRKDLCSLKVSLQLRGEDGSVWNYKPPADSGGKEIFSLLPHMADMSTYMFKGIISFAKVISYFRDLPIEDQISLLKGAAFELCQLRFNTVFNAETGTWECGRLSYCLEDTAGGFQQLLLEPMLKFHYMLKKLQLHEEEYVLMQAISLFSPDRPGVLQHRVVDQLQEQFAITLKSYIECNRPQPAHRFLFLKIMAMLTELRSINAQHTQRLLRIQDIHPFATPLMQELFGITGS
Briefly: Agonist activity at His-tagged PXR-LBD/SRC-1p (unknown origin) expressed in Escherichia coli BL21(DE3) at 10 uM by coactivator recruitment based Alpha-screen assay. Background: Bead proximity is the source of the signal in Alpha formats.

For data set [2], the system named is Mus musculus. Put plainly: Induction of PXR protein expression in C57BL/6 mouse liver at 5 to 25 mg dosed as oral gavage as single bolus and measured after 24 hrs relative to control. The data set is classed as functional, organism-based. The procedure, abridged: (§1)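 Male C57BL/6 mice, 6–7 weeks old, three per group. Single oral gavage bolus of 5, 10 or 25 mg in olive oil vehicle; vehicle-only controls. Killed at 24 h. Tissue PXR mRNA measured; PXR, CYP3A11 and MDR1 protein measured by immunoblot.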

The subject of data set [3] is Mus musculus. Briefly: Induction of PXR mRNA expression in C57BL/6 mouse intestine at 5 to 25 mg dosed as oral gavage as single bolus and measured after 24 hrs relative to control. The data set is classed as functional, organism-based. The procedure, abridged: as §1
The test system of data set [4] is Mus musculus. Briefly: Induction of PXR protein expression in C57BL/6 mouse hepatic parenchyma assessed as induction of localization of PXR protein at sinusoidal endothelial cells at 5 to 25 mg dosed as oral gavage as single bolus and measured after 24 hrs by IHC analysis relative to control. The data set is classed as functional, organism-based. The gist of the method: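 Male C57BL/6 mice, 6–7 weeks old, three per group. Single oral gavage bolus (5–25 mg) in olive oil; vehicle controls; killed at 24 h. Liver and gut formalin-fixed, paraffin-embedded; 4 μm sections stained with H&E. PXR IHC with polyclonal antibody at 1:200 on an automated stainer with polymer detection.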

In data set [5] the test system is Mus musculus. Put plainly: Induction of PXR mRNA expression in C57BL/6 mouse liver at 5 to 25 mg dosed as oral gavage as single bolus and measured after 24 hrs relative to control. It counts as functional, organism-based. The procedure, abridged: as §1

Active and inactive are the calls of the source. The rule behind the calls is not given here.

Regarding `C/C(=C\CC/C(C)=C/CC[C@]1(C)CCc2cc(O)cc(C)c2O1)CC/C=C(\C)C(=O)O`, the Activity entry in data set [1] is “Active”; in the data set on Mus musculus [2] it was “Dose-dependent effect”; in the data set with Mus musculus [3] it was “Dose-dependent effect”; with Mus musculus [5], “Dose-dependent effect”. For the same compound, the result with Mus musculus [4] was Active.
